Shown are actives, neighbours in structure and some others; about 1.8% of the full set was active somewhere.
UPR CHOP act – activators of apoptotic CHOP UPR arm, primary screen, cell-based, CHO-CHOP luciferase reporter, luminescence, uHTS; UPR activation; percent of tunicamycin response over DMSO baseline; activation, % at 10 µM; 330,000 compounds, 0.34% hits;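 active = at 10 µM dose, activation of 40% or more, normalized to positive control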;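 also: 100% = tunicamycin at 10 µg/mL and 0% = DMSO alone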
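Test system: CHO CHOP reporter cells. Input: 500 CHO-CHOP cells per well. Medium: F12 with 10% FBS. Technique: luciferase luminescence. Measure: percent activation relative to tunicamycin control. Dosing: 10 µM compound, 0.5% DMSO. Timing: 16-18 h cell attachment, then 6 h compound exposure, 37 °C.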
CRFR2-BP antag – antagonists of CRF-BP/CRF-R2 complex, primary screen, cell-based, HEK293, calcium dye fluorescence, uHTS; CRF-induced calcium fluorescence; inhibition, % at 11.8 µM; 350,000 compounds, 0.59% hits; AID 588475, 2011;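 active = inhibition of the ligand-induced calcium signal above about 50% at the single tested concentration, limit read from the data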
UPR XBP1 act – activators of adaptive XBP1 UPR arm, primary screen, cell-based, CHO-XBP1 luciferase reporter, luminescence, uHTS. IRE1-XBP1 UPR activation; percent of tunicamycin response, DMSO as zero. activation, % at 20 µM. 330,000 compounds, 0.33% hits. AID 463104, 2010;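 active = versus positive control, 20 µM dose yields 30% or more activation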;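 also: 100% = tunicamycin at 10 µg/mL and 0% = DMSO only wells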
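Material: IRE1-XBP1 luciferase reporter CHO line / Quantity: one thousand reporter cells per well / Buffer or medium: F12 with 10% serum / Compound: 20 µM single concentration, DMSO 1% / Times: 6 h treatment, 37 °C / Detection: Steady-Glo luciferase glow luminescence, 10 min after reagent addition / Benchmarks: tunicamycin high, DMSO low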
697 NFkB inh – inhibitors of PMA/ionomycin-induced NF-kB reporter, 697 cells, primary screen, B-cell NF-kB inhibitor project, cell-based, luminescence, uHTS; 697 B-cell NF-kB luciferase reporter, 16 h; inhibition, % at 4 µM; 330,000 compounds, 0.33% hits; AID 435022, 2010; in the data active = inhibition above about 35%
Jurkat NFkB inh – inhibitors of induced NF-kB luciferase reporter, primary screen, TCR NF-kB activation inhibitor project, cell-based, luminescence, uHTS | inhibition, % at 4 µM | Jurkat, PMA/ionomycin-induced NF-kB luciferase reporter | AID 435003, 2010 | 330,000 compounds, 0.53% hits; in the data active = inhibition above about 50%
An asterisk follows results filed as active; . = no result given.

SMILES	UPR CHOP act	CRFR2-BP antag	UPR XBP1 act	697 NFkB inh	Jurkat NFkB inh
O=C(CSC(=O)c1ccccc1)Nc1ccccc1F	-1	-5	2	0	-7
N#Cc1c(-c2ccccc2)cc(-c2ccc(O)cc2)nc1N	3	-7	9	1	-5
CC(Nc1ccc(Br)cc1)C(=O)Nc1cccc(S(=O)(=O)N2CCOCC2)c1 (centres undefined)	0	90*	-3	5	-11
COC(=O)[C@@]12CCCN1[C@H](c1ccc(-c3ccc4c(c3)OCO4)cc1)[C@H]1C(=O)N(C)C(=O)[C@H]12	-1	0	1	4	-19
COc1ccc(/C=N\NC(=O)COc2ccccc2Cl)cc1Cn1nc(C)cc1C	2	-6	4	8	9
CCS(=O)(=O)c1nc(S(=O)(=O)c2ccc(C)cc2)c(N2CCOCC2)s1	-1	-16	-2	-4	-5
COC(=O)c1ccc2nc3c(cc2c1)[C@@H]1CCN2C(=O)CCC[C@H](C3)[C@H]12	.	87*	.	.	.
O=C(COC(=O)c1c(Cl)ccc(Cl)c1Cl)NCC1CCCO1 (centres undefined)	1	-3	-2	14	-10
CCCCN(c1ccc(C(=O)OC)cc1)S(=O)(=O)c1ccccc1	0	63*	-1	-9	2
CCn1c(=O)c(C(=O)Nc2ccccc2)c(O)c2ccccc21	1	-5	-1	-21	-23
Cc1ccc([C@@H]2CC=C(C(=O)O)[C@H](c3ccc(Cl)cc3)N2S(=O)(=O)c2ccccc2C)cc1	9	22	0	12	5
COc1ccc2[nH]c(=O)c(CN(CC3CCCO3)C(=S)Nc3ccccc3)cc2c1 (centres undefined)	-1	-23	0	-11	-4
CCC1CCCCN1C(=O)CSc1n[nH]c(N)n1 (centres undefined)	0	5	2	17	-4
COc1ccc(-c2csc(NC(=O)c3ccccc3NS(=O)(=O)c3ccc(C)cc3)n2)cc1	2	58*	2	-19	3
CC[C@]1(C(=O)OC)[C@H]2C(=O)N(C)C(=O)[C@H]2[C@H]2CN=C(SCc3ccc(C(=O)OC)cc3)N21	2	-5	0	-12	.
CCO[C@@H]1OC(C(N)=O)=C[C@H](C(C)(C)C)[C@H]1CCCO	-2	109*	1	6	10
COc1ccc(OC)c(/C=N/NC(=O)C(=O)N2CCCCCC2)c1	1	-24	-1	1	11
Cc1noc(C)c1COC(=O)c1cc(C)n(-c2ccccc2)c1C	7	50*	2	-51	-10
Cc1ccc2nc(-c3ccc(NC(=S)NC(=O)CC(C)C)cc3)sc2c1	6	-3	8	-89	-85
CCOc1ccc2oc(C(=O)NC(C)(C)CC)c(C)c2c1	7	-12	25	-48	-38
CC(C)Cc1csc(NC(=O)c2ccc(F)cc2)c1C(=O)O	0	69*	-2	18	6
COc1ccc(N(CC(=O)NCCc2ccc(OC)c(OC)c2)S(=O)(=O)c2c(C)noc2C)cc1	1	108*	-3	-11	9
CCN(CC)CCOC(=O)c1ccc(NC(=O)CCCN2C(=O)/C(=C/c3cccs3)SC2=S)cc1	0	-25	-3	-19	-12
Cc1ccc(SCC(=O)Nc2cc([N+](=O)[O-])ccc2O)cc1	2	92*	-3	-11	-6
COc1ccc(CC(=O)Nc2c3c(nn2C(C)(C)C)CS(=O)(=O)C3)cc1	-1	1	-3	14	4
SMILES	UPR CHOP act	CRFR2-BP antag	UPR XBP1 act	697 NFkB inh	Jurkat NFkB inh
O=Nc1c(-c2cccc([N+](=O)[O-])c2)nc2ncccn12	131*	.	9	13	12
Cn1ccnc1SCc1cn2ccccc2n1	4	72*	-1	-80	-57
O=[N+]([O-])c1ccc(Sc2ccccc2)nc1	2	54*	0	17	11
CSC1=NCCN1C(=O)Cc1ccc(Cl)cc1	2	50*	0	9	1
CC[C@@H](C)[C@@H]1CN([C@@H](C)CN2CCC[C@H]2CN2C(N)=NC[C@H]2CC(C)C)C(=N)N1CCc1ccc(Cl)c(Cl)c1	-1	17	1	4	21
C/C(=N\NC(=O)c1ccc2c(c1)OCO2)c1ccc(NC(=O)CCCC(=O)O)cc1	1	9	-5	-6	-7
O=C(Nc1ccccc1)c1sccc1Oc1ccc([N+](=O)[O-])cc1F	0	64*	-3	14	-12
COc1ccccc1CN(C)C(=O)C(c1ccccc1)c1ccccc1	0	57*	-1	0	14
CC1(C)CC(=O)C(C2C3=C(CC(C)(C)CC3=O)Oc3ccc4ccccc4c32)C(=O)C1 (centres undefined)	2	81*	-1	-2	-50
CC(C)c1ccc(N2C(=O)CC(Sc3ncn[nH]3)C2=O)cc1 (centres undefined)	2	1	0	16	0
Cc1ccc(S(=O)(=O)NCCC(=O)N2CC(C)OC(C)C2)cc1C (centres undefined)	-2	8	-3	10	-6
Cc1c(O)c(CN2CCCCC2)cc2c1oc(=O)c1ccccc12	-1	59*	4	-25	-11
CC(=O)C1=C(O)C(=O)N(Cc2ccccc2)C1c1ccc([N+](=O)[O-])cc1 (centres undefined)	-1	.	-4	5	0
C=CCOc1ccc(C=NNc2ccc(S(=O)(=O)Nc3ccccc3C(=O)O)cc2[N+](=O)[O-])cc1OC	2	67*	-3	7	-15
CC(C)[C@H](NC(=O)[C@@H]1Cc2ccccc2CN1C(=O)OC(C)(C)C)C(=O)NCC1CCCO1 (some centres undefined)	-2	21	-3	14	-11
CCN(CC)C(=O)[C@H]1CC(CC(=O)NC/C=C(\C)CCC=C(C)C)C(=O)N2CCc3c([nH]c4ccc(OC)cc34)[C@]12C (some centres undefined)	9	78*	19	14	.
C=CCOc1nc2c(c(=O)n(Cc3ccc(Cl)c(Cl)c3)c(=O)n2C)n1C	0	51*	-6	-20	2
Cc1cc(-c2ccc(C(C)C)c(S(=O)(=O)NCCN3CCC(C)CC3)c2)on1	0	-11	-2	-1	-4
COc1ccc(NC(=O)CN(C)CC(=O)NCCc2ccc(F)cc2)cc1	0	7	-1	0	12
Cc1cc(Br)c(OCc2ccc(C(=O)N/N=C/c3ccc[nH]3)cc2)c(Br)c1	41*	12	99*	0	-4
Cc1ccc(C2=NN(C(=O)c3cccs3)C(c3ccccc3O)C2)cc1 (centres undefined)	0	75*	0	-7	-21
O=C(CN1C(=O)NC2(CCCCC2)C1=O)N1CCN(S(=O)(=O)c2cccc([N+](=O)[O-])c2)CC1	1	2	-1	-4	5
